Source: ChEMBL document CHEMBL1124982, “Chemistry and structure-activity relationships of C-17 unsaturated 18-cycloalkyl and cycloalkenyl analogues of enisoprost. Identification of a promising new antiulcer prostaglandin” (1990)

How the values were obtained:
Canis familiaris = assay: Tested for gastric antisecretory activity in dogs by intrapouch administration; assay type: functional; conditions: Canis lupus familiaris, Stomach
Summary of the method: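 Adult female beagles (6–11 kg) with Pavlov pouches; after a 30-min basal collection, drug given into the pouch via Thomas cannula in pH 7.4 isoosmotic phosphate buffer with up to 20% ethanol. Fed 10–12 oz canned food 30 min later. Gastric juice collected at 30-min intervals for 4 h; acid output = volume × acidity. Percent reduction from control over 2–5 doses, 2–7 dogs/dose. ED50 by linear regression, 95% limits by Fieller's method.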

Rattus norvegicus = assay: Tested for diarrheal side effects in rats by intragastric administration; assay type: functional; conditions: po
Summary of the method: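 Adult male Charles River rats (210–230 g), individually housed, fasted 24 h with water ad libitum. Logarithmically graded prostaglandin doses given orally, N = 6–12 per group. Diarrhea scored all-or-none for 8 h after dosing. ED50 and 95% confidence intervals by logistic regression.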

| SMILES | ED50 (Canis familiaris) [µg/kg] | ED50 (Rattus norvegicus) [µg/kg] |
| --- | --- | --- |
| COC(=O)CC/C=C\CC[C@H]1C(=O)C[C@@H](O)[C@@H]1/C=C/C[C@@](C)(O)/C=C/C1CCCC1 | 0.3 | 1950 |
| COC(=O)CC/C=C\CC[C@H]1C(=O)C[C@@H](O)[C@@H]1/C=C/C[C@@](C)(O)/C=C/C1(C)CC1 | 0.02 | 1340 |
| COC(=O)CC/C=C\CC[C@H]1C(=O)C[C@@H](O)[C@@H]1/C=C/C[C@@](C)(O)/C=C/C1=CCCCC1 | 0.3 | > 3160 |
| COC(=O)CC/C=C\CC[C@H]1C(=O)C[C@@H](O)[C@@H]1/C=C/C[C@@](C)(O)/C=C/C1CC1 | 0.1 | 402 |
| COC(=O)CC/C=C\CC[C@H]1C(=O)C[C@@H](O)[C@@H]1/C=C/C[C@@](C)(O)/C=C/C1=CCCC1 | 0.02 | > 3160 |
| COC(=O)CC/C=C\CC[C@H]1C(=O)C[C@@H](O)[C@@H]1/C=C/C[C@@](C)(O)C#CC1=CCCC1 | 2.8 | > 3160 |
| COC(=O)CC/C=C\CC[C@H]1C(=O)C[C@@H](O)[C@@H]1/C=C/C[C@@](C)(O)/C=C/C1CCC1 | 0.05 | 530 |
| COC(=O)CC/C=C\CC[C@H]1C(=O)C[C@@H](O)[C@@H]1/C=C/CC(C)(O)CCC1=CCCC1 (stereo partly specified) | 0.1 | 1180 |
